Results reported in ChEMBL document CHEMBL4038305, “Benzoxaborole Antimalarial Agents. Part 5. Lead Optimization of Novel Amide Pyrazinyloxy Benzoxaboroles and Identification of a Preclinical Candidate” (J Med Chem, 2017).

Assays:
[1] = test system: Plasmodium berghei; experiment: Antimalarial activity against Plasmodium berghei infected in Swiss Webster mouse assessed as mouse survival rate at 0.1 mg/kg administered once daily via oral gavage for 4 consecutive days beginning 1 hr after infection measured on day 7 post infection relative to control; assay type: functional
Procedure, shortened: (§1)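 Mice given an intraperitoneal injection of P. berghei-infected erythrocytes taken from a previously infected animal. Oral dosing once daily for 4 consecutive days, starting 1 h after infection. Vehicle: polyethylene glycol 300/propylene glycol/water (weight ratio 55/25/20). Percent survival recorded daily from day 4 to day 20. Chloroquine 30 mg/kg and vehicle-only groups served as controls.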

[2] = test system: Plasmodium berghei; experiment: Antimalarial activity against Plasmodium berghei infected in Swiss Webster mouse assessed as mouse survival rate at 11 mg/kg administered once daily via oral gavage for 4 consecutive days beginning 1 hr after infection measured on day 6 post infection relative to control; assay type: functional
Procedure, shortened: (§2)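 P. berghei-infected erythrocytes taken from a previously infected mouse were injected intraperitoneally. Oral dosing, once daily for 4 consecutive days, began 1 h after infection, in polyethylene glycol 300/propylene glycol/water (55/25/20 by weight). Chloroquine at 30 mg/kg was the positive control, with a vehicle-only group. Percent survival was recorded daily from day 4 to day 20.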

[3] = test system: Plasmodium berghei; experiment: Antimalarial activity against Plasmodium berghei infected in Swiss Webster mouse assessed as mouse survival rate at 3.7 mg/kg administered once daily via oral gavage for 4 consecutive days beginning 1 hr after infection measured on day 4 post infection relative to control; assay type: functional; procedure, shortened: as §2
[4] = test system: Plasmodium berghei; experiment: Antimalarial activity against Plasmodium berghei infected in Swiss Webster mouse assessed as mouse survival rate at 33 mg/kg administered once daily via oral gavage for 4 consecutive days beginning 1 hr after infection measured on day 14 post infection relative to control; assay type: functional; procedure, shortened: as §2
[5] = test system: Plasmodium berghei; experiment: Antimalarial activity against Plasmodium berghei infected in Swiss Webster mouse assessed as mouse survival rate at 11 mg/kg administered once daily via oral gavage for 4 consecutive days beginning 1 hr after infection measured on day 4 post infection relative to control; assay type: functional; procedure, shortened: as §2
[6] = test system: Plasmodium berghei; experiment: Antimalarial activity against Plasmodium berghei infected in Swiss Webster mouse assessed as mouse survival rate at 0.4 mg/kg administered once daily via oral gavage for 4 consecutive days beginning 1 hr after infection measured on day 7 post infection relative to control; assay type: functional; procedure, shortened: as §1
[7] = test system: Plasmodium berghei; experiment: Antimalarial activity against Plasmodium berghei infected in Swiss Webster mouse assessed as mouse survival rate at 33 mg/kg administered once daily via oral gavage for 4 consecutive days beginning 1 hr after infection measured on day 4 post infection relative to control; assay type: functional; procedure, shortened: as §2
[8] = test system: Plasmodium berghei; experiment: Antimalarial activity against Plasmodium berghei infected in Swiss Webster mouse assessed as mouse survival rate at 33 mg/kg administered once daily via oral gavage for 4 consecutive days beginning 1 hr after infection measured on day 13 post infection relative to control; assay type: functional; procedure, shortened: as §2
[9] = test system: Plasmodium berghei; experiment: Antimalarial activity against Plasmodium berghei infected in Swiss Webster mouse assessed as mouse survival rate at 11 mg/kg administered once daily via oral gavage for 4 consecutive days beginning 1 hr after infection measured on day 5 post infection relative to control; assay type: functional; procedure, shortened: as §2
[10] = test system: Plasmodium berghei; experiment: Antimalarial activity against Plasmodium berghei infected in Swiss Webster mouse assessed as mouse survival rate at 100 mg/kg administered once daily via oral gavage for 4 consecutive days beginning 1 hr after infection measured on day 11 post infection relative to control; assay type: functional; procedure, shortened: as §1
[11] = test system: Plasmodium berghei; experiment: Antimalarial activity against Plasmodium berghei infected in Swiss Webster mouse assessed as mouse survival rate at 100 mg/kg administered once daily via oral gavage for 4 consecutive days beginning 1 hr after infection measured on day 13 post infection relative to control; assay type: functional; procedure, shortened: as §1
[12] = test system: Plasmodium berghei; experiment: Antimalarial activity against Plasmodium berghei infected in Swiss Webster mouse assessed as mouse survival rate at 33 mg/kg administered once daily via oral gavage for 4 consecutive days beginning 1 hr after infection measured on day 12 post infection relative to control; assay type: functional; procedure, shortened: as §2
[13] = test system: Plasmodium berghei; experiment: Antimalarial activity against Plasmodium berghei infected in Swiss Webster mouse assessed as mouse survival rate at 33 mg/kg administered once daily via oral gavage for 4 consecutive days beginning 1 hr after infection measured on day 6 post infection relative to control; assay type: functional; procedure, shortened: as §2
[14] = test system: Plasmodium berghei; experiment: Antimalarial activity against Plasmodium berghei infected in Swiss Webster mouse assessed as mouse survival rate at 11 mg/kg administered once daily via oral gavage for 4 consecutive days beginning 1 hr after infection measured on day 8 post infection relative to control; assay type: functional; procedure, shortened: as §2
[15] = test system: Plasmodium berghei; experiment: Antimalarial activity against Plasmodium berghei infected in Swiss Webster mouse assessed as mouse survival rate at 33 mg/kg administered once daily via oral gavage for 4 consecutive days beginning 1 hr after infection measured on day 5 post infection relative to control; assay type: functional; procedure, shortened: as §2
[16] = test system: Plasmodium berghei; experiment: Antimalarial activity against Plasmodium berghei infected in Swiss Webster mouse assessed as mouse survival rate at 33 mg/kg administered once daily via oral gavage for 4 consecutive days beginning 1 hr after infection measured on day 7 post infection relative to control; assay type: functional; procedure, shortened: as §2
[17] = test system: Plasmodium berghei; experiment: Antimalarial activity against Plasmodium berghei infected in Swiss Webster mouse assessed as mouse survival rate at 3.7 mg/kg administered once daily via oral gavage for 4 consecutive days beginning 1 hr after infection measured on day 6 post infection relative to control; assay type: functional; procedure, shortened: as §2
[18] = test system: Plasmodium berghei; experiment: Antimalarial activity against Plasmodium berghei infected in Swiss Webster mouse assessed as mouse survival rate at 100 mg/kg administered once daily via oral gavage for 4 consecutive days beginning 1 hr after infection measured on day 5 post infection relative to control; assay type: functional; procedure, shortened: as §1
[19] = test system: Plasmodium berghei; experiment: Antimalarial activity against Plasmodium berghei infected in Swiss Webster mouse assessed as mouse survival rate at 100 mg/kg administered once daily via oral gavage for 4 consecutive days beginning 1 hr after infection measured on day 7 post infection relative to control; assay type: functional; procedure, shortened: as §1
[20] = test system: Plasmodium falciparum; experiment: Antimalarial activity against chloroquine-resistant Plasmodium falciparum W2 infected in human erythrocytes after 48 hrs by YOYO-1 dye based flow cytometric analysis; assay type: functional, cell-based; conditions: W2, 48 h
Procedure, shortened: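 P. falciparum W2 cultures were exposed to the compound for 48 h, with artemisinin and chloroquine as reference controls. IC50 was taken from two independent replicates.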

[21] = test system: Plasmodium berghei; experiment: Antimalarial activity against Plasmodium berghei infected in Swiss Webster mouse assessed as mouse survival rate at 100 mg/kg administered once daily via oral gavage for 4 consecutive days beginning 1 hr after infection measured on day 14 post infection relative to control; assay type: functional; procedure, shortened: as §1
[22] = test system: Plasmodium berghei; experiment: Antimalarial activity against Plasmodium berghei infected in Swiss Webster mouse assessed as mouse survival rate at 100 mg/kg administered once daily via oral gavage for 4 consecutive days beginning 1 hr after infection measured on day 9 post infection relative to control; assay type: functional; procedure, shortened: as §1
[23] = test system: Plasmodium berghei; experiment: Antimalarial activity against Plasmodium berghei infected in Swiss Webster mouse assessed as mouse survival rate at 100 mg/kg administered once daily via oral gavage for 4 consecutive days beginning 1 hr after infection measured on day 12 post infection relative to control; assay type: functional; procedure, shortened: as §1
[24] = test system: Plasmodium berghei; experiment: Antimalarial activity against Plasmodium berghei infected in Swiss Webster mouse assessed as mouse survival rate at 1.2 mg/kg administered once daily via oral gavage for 4 consecutive days beginning 1 hr after infection measured on day 5 post infection relative to control; assay type: functional; procedure, shortened: as §1
[25] = test system: Plasmodium berghei; experiment: Antimalarial activity against Plasmodium berghei infected in Swiss Webster mouse assessed as mouse survival rate at 33 mg/kg administered once daily via oral gavage for 4 consecutive days beginning 1 hr after infection measured on day 9 post infection relative to control; assay type: functional; procedure, shortened: as §2
[26] = test system: Plasmodium berghei; experiment: Antimalarial activity against Plasmodium berghei infected in Swiss Webster mouse assessed as mouse survival rate at 100 mg/kg administered once daily via oral gavage for 4 consecutive days beginning 1 hr after infection measured on day 6 post infection relative to control; assay type: functional; procedure, shortened: as §1
[27] = test system: Plasmodium berghei; experiment: Antimalarial activity against Plasmodium berghei infected in Swiss Webster mouse assessed as mouse survival rate administered once daily via oral gavage for 4 consecutive days beginning 1 hr after infection measured on day 4 post infection; assay type: functional; procedure, shortened: as §1

Structure (SMILES)	survival at 11 mg/kg [2]	survival at 3.7 mg/kg [3]	survival at 11 mg/kg [5]	survival at 0.4 mg/kg [6]	survival at 33 mg/kg [7]	survival at 11 mg/kg [9]	survival at 100 mg/kg [10]	survival at 33 mg/kg [13]	survival at 11 mg/kg [14]	survival at 33 mg/kg [15]	survival at 33 mg/kg [16]	survival at 3.7 mg/kg [17]	survival at 100 mg/kg [18]	survival at 100 mg/kg [19]	IC50 [20]	survival at 100 mg/kg [22]	survival at 100 mg/kg [23]	survival at 1.2 mg/kg [24]	survival at 100 mg/kg [26]	ED90 [27]	also measured
CCCC1(O)CN(C(=O)c2cnc(Oc3ccc4c(c3C)B(O)OC4)cn2)C1	100%	100%	100%	0%	100%	100%	100%	100%	80%	100%	100%	100%	100%	100%	15.9 nM	100%	100%	100%	100%	3.3 mg/kg	survival at 0.1 mg/kg [1]: 0%; survival at 33 mg/kg [4]: 0%; survival at 33 mg/kg [8]: 100%; survival at 100 mg/kg [11]: 100%; survival at 33 mg/kg [12]: 100%; survival at 100 mg/kg [21]: 80%; survival at 33 mg/kg [25]: 100%
Cc1c(Oc2cnc(C(=O)NCCO)cn2)ccc2c1B(O)OC2	100%	100%	100%		100%	100%		100%		100%	0%	100%	100%	80%	372 nM	40%		100%	100%	56.1 mg/kg	
Cc1c(Oc2cnc(C(=O)N[C@@H](CO)CC(F)(F)F)cn2)ccc2c1B(O)OC2	100%	100%	100%	0%	100%	100%	0%	100%		100%	100%	100%	100%	100%	82.2 nM	100%		100%	100%	7.3 mg/kg	survival at 33 mg/kg [25]: 100%
Cc1c(Oc2cnc(C(=O)NC(C)CO)cn2)ccc2c1B(O)OC2 (stereo not drawn)	40%		100%		100%	40%	40%	100%	0%	100%	100%		100%	100%	342 nM	80%	0%		100%	44.3 mg/kg	
